# ChEMBL document CHEMBL1155278, “3,4-Diaryl-isoxazoles and -imidazoles as potent dual inhibitors of p38alpha mitogen activated protein kinase and casein kinase 1delta” (J Med Chem, 2009)
# Assays:
# [1] = target: T1, Serine/threonine-protein kinase BRSK2 (Homo sapiens) (UniProt Q8IWQ3); assay: Inhibition of BRSK2 assessed as residual activity at 0.1 uM by Cherenkov counting relative to control in presence of 50 uM ATP
# T1 sequence (whole entry): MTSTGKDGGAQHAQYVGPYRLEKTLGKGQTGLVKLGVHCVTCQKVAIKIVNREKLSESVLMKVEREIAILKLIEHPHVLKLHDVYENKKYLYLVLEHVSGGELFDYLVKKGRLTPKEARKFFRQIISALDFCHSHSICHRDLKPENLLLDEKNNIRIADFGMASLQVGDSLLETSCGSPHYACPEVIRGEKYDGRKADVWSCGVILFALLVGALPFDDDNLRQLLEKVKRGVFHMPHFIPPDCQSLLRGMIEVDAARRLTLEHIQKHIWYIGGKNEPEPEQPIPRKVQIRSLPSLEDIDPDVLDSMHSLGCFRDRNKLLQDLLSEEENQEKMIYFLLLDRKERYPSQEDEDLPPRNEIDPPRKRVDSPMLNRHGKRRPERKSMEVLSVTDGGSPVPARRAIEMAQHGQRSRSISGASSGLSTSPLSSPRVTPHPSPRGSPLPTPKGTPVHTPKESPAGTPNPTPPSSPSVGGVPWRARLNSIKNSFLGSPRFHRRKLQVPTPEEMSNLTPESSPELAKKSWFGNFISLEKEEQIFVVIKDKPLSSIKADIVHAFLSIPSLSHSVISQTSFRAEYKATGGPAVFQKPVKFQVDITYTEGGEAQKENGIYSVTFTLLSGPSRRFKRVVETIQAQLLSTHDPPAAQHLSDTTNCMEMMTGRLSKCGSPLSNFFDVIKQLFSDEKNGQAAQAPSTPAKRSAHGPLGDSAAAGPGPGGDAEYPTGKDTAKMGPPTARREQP
# Procedure, shortened: (§1)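 Single-concentration screen at 0.1 µM across a panel of 76 protein kinases. Each kinase was run at an ATP concentration approximating its ATP Km. Results are % mean residual activity versus control assays without compound (n = 3 ± SD).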
# [2] = target: T2, Serine/threonine-protein kinase TBK1 (Homo sapiens) (UniProt Q9UHD2); assay: Inhibition of TBK1 assessed as residual activity at 0.1 uM by Cherenkov counting relative to control in presence of 50 uM ATP
# T2 sequence (whole entry): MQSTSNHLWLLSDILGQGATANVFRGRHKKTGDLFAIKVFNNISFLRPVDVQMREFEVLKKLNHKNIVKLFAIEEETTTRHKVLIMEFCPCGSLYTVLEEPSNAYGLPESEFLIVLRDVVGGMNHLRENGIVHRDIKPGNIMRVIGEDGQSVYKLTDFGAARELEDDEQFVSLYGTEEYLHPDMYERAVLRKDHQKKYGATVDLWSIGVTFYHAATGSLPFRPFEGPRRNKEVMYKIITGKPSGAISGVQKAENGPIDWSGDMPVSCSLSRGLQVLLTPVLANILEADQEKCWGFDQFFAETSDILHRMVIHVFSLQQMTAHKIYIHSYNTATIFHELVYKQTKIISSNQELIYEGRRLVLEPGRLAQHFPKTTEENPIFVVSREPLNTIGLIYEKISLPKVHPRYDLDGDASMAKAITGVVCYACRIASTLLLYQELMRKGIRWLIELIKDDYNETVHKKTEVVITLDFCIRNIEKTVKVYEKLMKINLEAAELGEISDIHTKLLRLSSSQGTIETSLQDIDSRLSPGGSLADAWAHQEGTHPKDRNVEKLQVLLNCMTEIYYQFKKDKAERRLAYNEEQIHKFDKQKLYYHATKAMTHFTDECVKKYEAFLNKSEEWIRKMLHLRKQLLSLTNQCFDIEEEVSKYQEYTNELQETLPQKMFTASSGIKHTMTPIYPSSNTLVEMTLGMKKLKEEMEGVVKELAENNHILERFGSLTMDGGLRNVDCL
# Procedure, shortened: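 Single-concentration screen at 0.1 μM in a 76-kinase panel. ATP for each kinase was set near its Km for ATP. Residual activity is given as a percentage of control assays without compound, mean of n = 3 ± SD.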
# [3] = target: MAP kinase-interacting serine/threonine-protein kinase 1 (Homo sapiens) (UniProt Q9BUB5); assay: Inhibition of MNK1 assessed as residual activity at 0.1 uM by Cherenkov counting relative to control in presence of 50 uM ATP
# MAP kinase-interacting serine/threonine-protein kinase 1 (Homo sapiens), sequence (Q9BUB5 whole entry, looked up): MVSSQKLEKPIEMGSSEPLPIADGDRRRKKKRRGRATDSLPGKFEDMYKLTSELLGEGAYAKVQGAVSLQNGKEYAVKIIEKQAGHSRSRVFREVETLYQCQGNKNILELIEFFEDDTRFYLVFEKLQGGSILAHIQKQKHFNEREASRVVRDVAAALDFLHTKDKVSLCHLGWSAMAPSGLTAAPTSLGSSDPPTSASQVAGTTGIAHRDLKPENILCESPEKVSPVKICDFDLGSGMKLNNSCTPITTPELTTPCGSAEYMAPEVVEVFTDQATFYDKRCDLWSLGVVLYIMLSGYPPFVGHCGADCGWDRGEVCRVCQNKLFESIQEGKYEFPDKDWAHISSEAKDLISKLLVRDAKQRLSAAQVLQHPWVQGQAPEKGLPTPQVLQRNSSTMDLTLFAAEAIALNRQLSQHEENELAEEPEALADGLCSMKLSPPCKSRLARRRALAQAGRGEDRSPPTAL
# Procedure, shortened: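 Single-concentration selectivity screen at 0.1 μM against a panel of 76 protein kinases. Each kinase was run at an ATP level approximating its Km for ATP. Output is mean residual activity as % of the control assay without compound, n = 3 ± SD.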
# [4] = target: Mitogen-activated protein kinase 3 (Homo sapiens) (UniProt P27361); assay: Inhibition of ERK1 assessed as residual activity at 0.1 uM by Cherenkov counting relative to control in presence of 5 uM ATP; procedure, shortened: as §1
# Mitogen-activated protein kinase 3 (Homo sapiens), sequence (P27361 whole entry): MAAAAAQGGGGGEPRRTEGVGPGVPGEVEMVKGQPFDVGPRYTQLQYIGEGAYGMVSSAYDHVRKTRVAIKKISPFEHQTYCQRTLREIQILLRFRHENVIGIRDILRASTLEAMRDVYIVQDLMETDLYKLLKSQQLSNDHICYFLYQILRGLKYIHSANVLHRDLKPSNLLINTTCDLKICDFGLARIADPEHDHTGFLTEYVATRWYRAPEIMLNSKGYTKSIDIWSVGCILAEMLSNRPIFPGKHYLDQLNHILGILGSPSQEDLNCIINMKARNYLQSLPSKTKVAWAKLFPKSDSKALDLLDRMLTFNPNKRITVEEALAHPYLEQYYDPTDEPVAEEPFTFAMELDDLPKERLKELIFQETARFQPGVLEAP
# [5] = target: Cyclin-dependent kinase 2/cyclin A (Homo sapiens) (UniProt P24941+P20248+P78396); assay: Inhibition of CDK2/cyclin A assessed as residual activity at 10 uM by Cherenkov counting relative to control in presence of 20 uM ATP; format: protein-complex assay
# Procedure, shortened: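 Single-point profiling at 10 µM in a panel of 78 protein kinases. Kinase activity is expressed as a percentage relative to control assays without compound.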
# [6] = target: T3, Serine/threonine-protein kinase Sgk1 (Homo sapiens) (UniProt O00141); assay: Inhibition of SGK1 assessed as residual activity at 10 uM by Cherenkov counting relative to control in presence of 20 uM ATP
# T3 sequence (whole entry): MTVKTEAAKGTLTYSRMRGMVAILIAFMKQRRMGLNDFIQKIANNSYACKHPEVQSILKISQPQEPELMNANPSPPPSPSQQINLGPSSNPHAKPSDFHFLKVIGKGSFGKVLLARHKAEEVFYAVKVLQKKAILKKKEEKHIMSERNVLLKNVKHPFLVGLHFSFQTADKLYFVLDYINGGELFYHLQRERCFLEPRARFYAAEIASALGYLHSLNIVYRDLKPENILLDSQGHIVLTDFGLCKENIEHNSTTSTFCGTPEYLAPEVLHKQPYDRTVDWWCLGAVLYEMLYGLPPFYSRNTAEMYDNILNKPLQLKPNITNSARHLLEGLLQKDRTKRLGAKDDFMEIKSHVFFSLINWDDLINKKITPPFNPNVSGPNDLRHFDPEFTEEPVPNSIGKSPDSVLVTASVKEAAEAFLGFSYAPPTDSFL
# Procedure, shortened: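 Single-concentration profiling at 10 μM in a 78-kinase panel. Kinase activity is expressed as a percentage of control assays run without compound.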
# [7] = target: Ribosomal protein S6 kinase alpha-5 (Homo sapiens) (UniProt O75582); assay: Inhibition of MSK1 assessed as residual activity at 10 uM by Cherenkov counting relative to control in presence of 20 uM ATP
# Ribosomal protein S6 kinase alpha-5 (Homo sapiens), sequence (O75582 whole entry, looked up): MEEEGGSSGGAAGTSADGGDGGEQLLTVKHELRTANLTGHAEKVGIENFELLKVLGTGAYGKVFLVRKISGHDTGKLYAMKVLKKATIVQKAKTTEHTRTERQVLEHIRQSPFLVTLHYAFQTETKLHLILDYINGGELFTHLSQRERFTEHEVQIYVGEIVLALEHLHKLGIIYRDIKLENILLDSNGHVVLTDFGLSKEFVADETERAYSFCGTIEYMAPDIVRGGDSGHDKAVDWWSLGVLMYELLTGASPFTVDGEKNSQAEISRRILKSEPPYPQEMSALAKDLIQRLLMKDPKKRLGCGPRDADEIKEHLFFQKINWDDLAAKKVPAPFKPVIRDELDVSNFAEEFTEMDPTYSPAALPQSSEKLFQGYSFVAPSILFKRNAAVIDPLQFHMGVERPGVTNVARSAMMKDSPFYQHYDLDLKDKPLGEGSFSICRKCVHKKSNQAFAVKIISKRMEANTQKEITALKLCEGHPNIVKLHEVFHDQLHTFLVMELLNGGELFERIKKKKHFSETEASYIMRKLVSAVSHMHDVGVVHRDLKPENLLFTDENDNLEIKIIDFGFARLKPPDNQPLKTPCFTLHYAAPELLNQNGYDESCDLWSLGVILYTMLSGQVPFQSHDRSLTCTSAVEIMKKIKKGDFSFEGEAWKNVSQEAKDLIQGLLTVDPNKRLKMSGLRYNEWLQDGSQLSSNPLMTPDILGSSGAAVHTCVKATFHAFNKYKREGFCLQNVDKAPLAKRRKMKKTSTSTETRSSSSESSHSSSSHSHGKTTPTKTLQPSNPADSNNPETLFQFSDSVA
Activity [1] [%],Activity [2] [%],Activity [3] [%],Activity [4] [%],Activity [5] [%],Activity [6] [%],Activity [7] [%],Compound
97,106,96,101,–,–,–,COc1ccc(/C=C/C(=O)Nc2cc(-c3[nH]c([S+](C)[O-])nc3-c3ccc(F)cc3)ccn2)c(OC)c1 (centres undefined)
–,–,–,–,98,91,113,CC(C)c1noc(-c2ccc(F)cc2)c1-c1ccncc1
–,–,–,–,96,76,95,CC(C)c1onc(-c2ccc(F)cc2)c1-c1ccncc1
86,103,91,94,–,–,–,COc1ccc(/C=C/C(=O)Nc2cc(-c3[nH]c(SC)nc3-c3ccc(F)cc3)ccn2)c(OC)c1
